Data published in paper PMC3603146 (Nature structural & molecular biology, 2012).
Square brackets hold non-standard residues; d marks the D form. Peptide text beside a SMILES is read from it. Lys(Me3) = C[N+](C)(C)CCCC[C@H](N)C(=O)O

What was measured:
PHF1 Tudor (WT) = PHF1 Tudor (WT) (Homo sapiens, UniProt O43189); test: NMR 1H,15N HSQC titration of wild type PHF1 Tudor with histone peptides; assay type: binding; settings: for NMR chemical shift / resonance perturbations in PHF1 Tudor: titration of unlabeled peptide into 15N-labeled wild type Tudor
PHF1 Tudor Y47A = PHF1 Tudor Y47A (Homo sapiens, UniProt O43189, Y47A); test: NMR 1H,15N HSQC titration of PHF1 Tudor Y47A mutant; assay type: binding; settings: structure of the protein remained intact
Method in brief: (§1)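 Uniformly 15N-labeled mutant PHF1 Tudor (residues 14–87) was GST-purified from E. coli BL21(DE3) pLysS grown in 15NH4Cl M9 (0.5 mM IPTG), tag-cleaved and size-exclusion purified. 1H,15N HSQC spectra were recorded at 600 MHz (cryoprobe) with increasing concentrations of 12-mer histone tail peptides. Kd came from nonlinear least-squares fitting of normalized chemical shift changes versus peptide and protein concentration.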

GST-fusion PHF1 Tudor = test: Pull-down of GST-fusion PHF1 Tudor with biotinylated histone peptides; assay type: binding, human; settings: biotinylated peptides (H3K4, H3K9, unmodified H3: residues 1–21; H3K27, H3K36: residues 21–44), 50 mM Tris pH 7.5, 150 mM NaCl, 0.05% Nonidet P-40; anti-GST western
Method in brief: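 GST-tagged human PHF1 Tudor (residues 14–87) expressed in E. coli BL21(DE3) pLysS with 0.5 mM IPTG induction, purified on glutathione beads, eluted with 0.05 M reduced glutathione, then size exclusion. The protein was incubated with C-terminally biotinylated peptides (me1/me2/me3 forms) plus streptavidin beads. Beads were washed five times in binding buffer, and bound protein was detected with HRP-conjugated anti-GST monoclonal.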

PHF1 Tudor W41A = PHF1 Tudor W41A (Homo sapiens, UniProt O43189, W41A); test: NMR 1H,15N HSQC titration of PHF1 Tudor W41A mutant; assay type: binding; settings: structure of the protein remained intact
Method in brief: as §1

XRCC1 = XRCC1 accumulation at single stranded breaks upon PARP1 inhibitor treatment; assay type: cell-based; settings: low doses of radiation
[1] = test system: poly (ADP-ribose) PAR polymer; test: Poly; assay type: cell-based; settings: Western analysis
[2] = test system: Oct4, Nanog, HoxA4 and HoxA11 promoters, mouse ES cells; test: ChIP of H3K27me3 in mouse ES cells expressing Flag-PHF1; assay type: cell-based; settings: stably expressing Flag-PHF1 vs empty vector; H3K27me3 to total H3; two experiments
Method in brief: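 Mouse ES cells (ww6), grown on fibroblasts or with recombinant LIF, transduced with virus carrying pRTF vector (empty or Flag-PHF1); Flag-PHF1 clones selected. ChIP on 500 μg cross-linked chromatin with anti-H3 or anti-H3K27me3; qPCR with primers near the transcription start site. H3K27me3 expressed as ratio to total H3 to correct for nucleosome density; two separate ChIP experiments.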

[3] = test system: MYT1 promoter, HEK293T cells; test: ChIP at the MYT1 promoter in HEK293T cells; assay type: cell-based; settings: upon overexpression of PHF1; normalized to H3
Method in brief: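 HEK293T cells were transiently transfected with empty vector, wild-type HA-PHF1 or W41A/Y47A mutants, then fixed 48 h later (1×10^7 cells, 1% formaldehyde, 14 min, room temperature). Chromatin was sonicated to ~500 bp and immunoprecipitated with 4 μg antibody and Protein A magnetic beads. qPCR was run in triplicate with 7 MYT1 primer sets (−1680 to 866 around TSS). Fold-enrichment = IgG-subtracted %Input ÷ that of reference gene PCLB4. Data are mean ± SD of three biological replicates.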

HEK293T cells = assay type: cell-based; settings: HA-tagged PHF1, 48 hours after transfection, compared with empty vector
Method in brief: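 HEK293T cells were grown in DMEM with 10% FBS and penicillin/streptomycin. They were transiently transfected using polyethylenimine with full-length human PHF1 (C-terminal HA tag, pIRES2-EGFP; wild type, W41A or Y47A) or empty plasmid as negative control. Whole-cell lysates were collected 48 h post-transfection for Western blot with rabbit antibodies to HA, histone H3, H3K27me3 and H3K36me3.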

## CC(C)[C@H](NC(=O)CNC(=O)CNC(=O)[C@@H](NC(=O)[C@H](C)N)[C@@H](C)O)C(=O)N[C@@H](CCCC[N+](C)(C)C)C(=O)N[C@@H](CCCCN)C(=O)N1CCC[C@H]1C(=O)N[C@@H](Cc1c[nH]cn1)C(=O)N[C@@H](CCCNC(=N)N)C(=O)O [H3K36me3] (H-ATGGV[Lys(Me3)]KPHR-OH; N-terminus and C-terminus assumed)
PHF1 Tudor (WT)
  NMR chemical shift / resonance perturbations in PHF1 Tudor: large chemical shift perturbations
PHF1 Tudor Y47A
  effect of Y47A substitution on binding to H3K36me3: disrupted binding
GST-fusion PHF1 Tudor
  association of PHF1 Tudor in pull-down: associated most strongly
PHF1 Tudor W41A
  effect of W41A substitution on binding to H3K36me3: disrupted binding

## O=C(c1cc(Cc2n[nH]c(=O)c3ccccc23)ccc1F)N1CCN(C(=O)C2CC2)CC1 [AZD2281]
XRCC1
  accumulation of XRCC1 at single stranded breaks: loss of accumulation
[1]
  poly (ADP-ribose) PAR polymer: decrease in poly (ADP-ribose) PAR polymer

## C[C@H](N)C(=O)N[C@@H](CCCNC(=N)N)C(=O)N[C@H](C(=O)N[C@@H](CCCC[N+](C)(C)C)C(=O)N[C@@H](CCC(N)=O)C(=O)N[C@H](C(=O)N[C@@H](C)C(=O)N[C@@H](CCCNC(=N)N)C(=O)N[C@@H](CCCCN)C(=O)N[C@@H](CO)C(=O)N[C@H](C(=O)NCC(=O)O)[C@@H](C)O)[C@@H](C)O)[C@@H](C)O [H3K4me3]
PHF1 Tudor (WT); relative to H3K36me3, ITC or NMR (Fig. 3a)
  times weaker binding than H3K36me3 (trimethylated at other lysine residues): ~8 times
PHF1 Tudor (WT)
  NMR chemical shift / resonance perturbations in PHF1 Tudor: slightly different patterns of chemical shift changes

B1: Flag-PHF1: Flag-tagged PHF1 stably expressed in mouse ES cells (protein, UniProt Q9Z1B8 1-559, looked up)
PHD finger protein 1: MAQLPRLSRLGAPSLWDPASPAPTSGPRPRLWEGQDVLARWTDGLLYLGTIKKVDSAREVCLVQFEDDSQFLVLWKDISPAALPGEELLCCVCRSETVVPGNRLVSCEKCRHAYHQDCHVPRAPAPGEGEGASWVCRQCVFAIATKRGGALKKGPYARAMLGMKLSLPYGLKGLDWDAGHLSNRQQSYCYCGGPGEWNLKMLQCRSCLQWFHEACTQCLSKPLLYGDRFYEFECCVCRGGPEKVRRLQLRWVDVAHLVLYHLSVCCKKKYFDFDREILPFTSENWDSLLLGELSDTPKGERSSQLLSALNSHKDRFISGREIKKRKCLFGLHARTPPPVELLTGDGAPTSFPSGQGPGGGVSRPLGKRWRSEPEPLRRRQKGKVEELGPPTAAHSRHGSREQRALQASVSPPPPSPNQSYEGSSGYNFRPTDARCLPSSPIRMFASFHPSASTAGTSGDSEPPDRSPLGLHIGFPTDTPKSSPHSVTASSSSVPALTPGFSRHSPPSPLCRSLSPGTGGGVRGGVSYLSRGDPVRVLARRVRPDGSVQYLVEWGGGGIF
modifications: Flag tag
[2]
  H3K27me3 level at HoxA4 and HoxA11: comparable H3K27me3 level
  H3K27me3 signal at Oct4 and Nanog: reproducible decrease of the H3K27me3 signal

B2: wild type PHF1: full length hPHF1 expressed in HEK293T (HA-tag) or K562 cells (Flag) (protein, UniProt O43189 1-567, looked up)
chain: MAQPPRLSRSGASSLWDPASPAPTSGPRPRLWEGQDVLARWTDGLLYLGTIKKVDSAREVCLVQFEDDSQFLVLWKDISPAALPGEELLCCVCRSETVVPGNRLVSCEKCRHAYHQDCHVPRAPAPGEGEGTSWVCRQCVFAIATKRGGALKKGPYARAMLGMKLSLPYGLKGLDWDAGHLSNRQQSYCYCGGPGEWNLKMLQCRSCLQWFHEACTQCLSKPLLYGDRFYEFECCVCRGGPEKVRRLQLRWVDVAHLVLYHLSVCCKKKYFDFDREILPFTSENWDSLLLGELSDTPKGERSSRLLSALNSHKDRFISGREIKKRKCLFGLHARMPPPVEPPTGDGALTSFPSGQGPGGGVSRPLGKRRRPEPEPLRRRQKGKVEELGPPSAVRNQPEPQEQRERAHLQRALQASVSPPSPSPNQSYQGSSGYNFRPTDARCLPSSPIRMFASFHPSASTAGTSGDSGPPDRSPLELHIGFPTDIPKSAPHSMTASSSSVSSPSPGLPRRSAPPSPLCRSLSPGTGGGVRGGVGYLSRGDPVRVLARRVRPDGSVQYLVEWGGGGIF
modifications: full-length HA or Flag tag
[3]
  H3K27me3 levels at MYT1: substantially reduced
HEK293T cells
  global level of H3K27me3: decrease in the global level of H3K27me3

B3: W41A: PHF1 mutant impaired in H3K36me3 binding; HA-tagged, GFP-fusion or in Flag-PHF1-PRC2 complex according to the test (protein, UniProt O43189 1-567, looked up, variant W41A)
PHD finger protein 1: MAQPPRLSRSGASSLWDPASPAPTSGPRPRLWEGQDVLARATDGLLYLGTIKKVDSAREVCLVQFEDDSQFLVLWKDISPAALPGEELLCCVCRSETVVPGNRLVSCEKCRHAYHQDCHVPRAPAPGEGEGTSWVCRQCVFAIATKRGGALKKGPYARAMLGMKLSLPYGLKGLDWDAGHLSNRQQSYCYCGGPGEWNLKMLQCRSCLQWFHEACTQCLSKPLLYGDRFYEFECCVCRGGPEKVRRLQLRWVDVAHLVLYHLSVCCKKKYFDFDREILPFTSENWDSLLLGELSDTPKGERSSRLLSALNSHKDRFISGREIKKRKCLFGLHARMPPPVEPPTGDGALTSFPSGQGPGGGVSRPLGKRRRPEPEPLRRRQKGKVEELGPPSAVRNQPEPQEQRERAHLQRALQASVSPPSPSPNQSYQGSSGYNFRPTDARCLPSSPIRMFASFHPSASTAGTSGDSGPPDRSPLELHIGFPTDIPKSAPHSMTASSSSVSSPSPGLPRRSAPPSPLCRSLSPGTGGGVRGGVGYLSRGDPVRVLARRVRPDGSVQYLVEWGGGGIF
modifications: HA, GFP or Flag tag
HEK293T cells
  global level of H3K27me3: no effect on the H3K27me3 level

B4: Y47A: PHF1 mutant impaired in H3K36me3 binding; HA-tagged, GFP-fusion or in Flag-PHF1-PRC2 complex according to the test (protein, UniProt O43189 1-567, looked up, variant Y47A)
PHD finger protein 1: MAQPPRLSRSGASSLWDPASPAPTSGPRPRLWEGQDVLARWTDGLLALGTIKKVDSAREVCLVQFEDDSQFLVLWKDISPAALPGEELLCCVCRSETVVPGNRLVSCEKCRHAYHQDCHVPRAPAPGEGEGTSWVCRQCVFAIATKRGGALKKGPYARAMLGMKLSLPYGLKGLDWDAGHLSNRQQSYCYCGGPGEWNLKMLQCRSCLQWFHEACTQCLSKPLLYGDRFYEFECCVCRGGPEKVRRLQLRWVDVAHLVLYHLSVCCKKKYFDFDREILPFTSENWDSLLLGELSDTPKGERSSRLLSALNSHKDRFISGREIKKRKCLFGLHARMPPPVEPPTGDGALTSFPSGQGPGGGVSRPLGKRRRPEPEPLRRRQKGKVEELGPPSAVRNQPEPQEQRERAHLQRALQASVSPPSPSPNQSYQGSSGYNFRPTDARCLPSSPIRMFASFHPSASTAGTSGDSGPPDRSPLELHIGFPTDIPKSAPHSMTASSSSVSSPSPGLPRRSAPPSPLCRSLSPGTGGGVRGGVGYLSRGDPVRVLARRVRPDGSVQYLVEWGGGGIF
modifications: HA, GFP or Flag tag
HEK293T cells
  global level of H3K27me3: no effect on the H3K27me3 level
